Reference: ChEMBL document CHEMBL3399927, “Identification of novel inhibitors of Aurora A with a 3-(pyrrolopyridin-2-yl)indazole scaffold” (Bioorg Med Chem, 2015)
Calls of active or inactive are those of the source. No cut-off for these calls is given here.

Tests used:
[1] = target: Cell division cycle 7-related protein kinase (Homo sapiens) (UniProt O00311); assay: Inhibition of CDC7 (unknown origin)
[2] = target: Serine/threonine-protein kinase B-raf (Homo sapiens) (UniProt P15056); assay: Inhibition of BRAF (unknown origin) at 1 ug/ml relative to control
Aurora kinase A = target: T1, Aurora kinase A (Homo sapiens, UniProt O14965); assay: Inhibition of human full length Aurora A by Z'-LYTE assay
T1 sequence (O14965 whole entry): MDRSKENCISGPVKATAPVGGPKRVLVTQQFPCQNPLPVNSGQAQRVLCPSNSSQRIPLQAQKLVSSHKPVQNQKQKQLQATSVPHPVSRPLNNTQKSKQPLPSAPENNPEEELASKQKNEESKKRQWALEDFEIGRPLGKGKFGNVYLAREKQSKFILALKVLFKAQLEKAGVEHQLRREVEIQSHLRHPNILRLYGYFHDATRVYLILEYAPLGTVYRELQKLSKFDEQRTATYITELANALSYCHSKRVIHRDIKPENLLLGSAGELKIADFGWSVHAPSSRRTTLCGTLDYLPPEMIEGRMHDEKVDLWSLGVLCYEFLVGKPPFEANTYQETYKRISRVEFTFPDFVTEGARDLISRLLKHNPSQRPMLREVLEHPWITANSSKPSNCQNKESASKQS

[3] = target: Glycogen synthase kinase-3 beta (Homo sapiens) (UniProt P49841); assay: Inhibition of GSK3beta (unknown origin) at 1 ug/ml relative to control
A549 = assay: Antiproliferative activity against human A549 cells after 72 hrs by MTT assay; type: functional, cell-based; details: A549, 72 h
[4] = Apparent permeability across apical to basolateral side in MDCK cells by HPLC; type: ADME, cell-based, Canis lupus familiaris; details: dog
[5] = target: T2, Aurora kinase A (Homo sapiens) (UniProt O14965); assay: Inhibition of human full length Aurora A at 1 ug/ml by Z'-LYTE assay
T2 sequence (whole entry): T1 sequence (O14965 whole entry)

[6] = target: T3, Serine/threonine-protein kinase Chk1 (Homo sapiens) (UniProt O14757); assay: Inhibition of CHK1 (unknown origin) at 1 ug/ml relative to control
T3 sequence (whole entry): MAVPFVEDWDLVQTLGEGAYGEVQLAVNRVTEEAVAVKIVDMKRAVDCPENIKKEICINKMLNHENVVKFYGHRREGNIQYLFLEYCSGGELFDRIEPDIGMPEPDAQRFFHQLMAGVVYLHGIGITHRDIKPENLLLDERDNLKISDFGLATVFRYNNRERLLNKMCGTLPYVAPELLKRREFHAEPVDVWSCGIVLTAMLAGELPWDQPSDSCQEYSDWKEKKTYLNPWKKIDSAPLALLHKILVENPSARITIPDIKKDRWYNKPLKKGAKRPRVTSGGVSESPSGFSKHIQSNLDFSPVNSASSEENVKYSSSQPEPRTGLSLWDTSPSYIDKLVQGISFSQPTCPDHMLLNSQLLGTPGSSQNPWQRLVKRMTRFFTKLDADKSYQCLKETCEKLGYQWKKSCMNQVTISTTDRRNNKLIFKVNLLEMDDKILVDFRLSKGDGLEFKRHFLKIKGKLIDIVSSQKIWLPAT
Outline: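 Fixed-concentration screen at 1 µg/mL using the luminescent ADP-Glo assay.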

[7] = Cell cycle arrest in human HCT116 cells assessed as accumulation at G2/M phase at 200 nM after 24 hrs by FACS analysis; type: functional, cell-based; details: HCT-116
KB = assay: Antiproliferative activity against human KB cells after 72 hrs by MTT assay; type: functional, cell-based
Outline: (§1)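 Cells grown in RPMI-1640 with heat-inactivated 10% FBS, penicillin 100 units/mL and streptomycin 100 μg/mL, at 37 °C under 20% O2, 5% CO2. Compounds dissolved in DMSO at 10.0 mg/mL (stock), then diluted. Cells were plated for 24 h, exposed to a range of concentrations for 72 h, and viability was read by MTT. IC50 is 50% absorbance inhibition versus control cells; means of three experiments.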

[8] = target: T4, Inhibitor of nuclear factor kappa-B kinase subunit beta (Homo sapiens) (UniProt O14920); assay: Inhibition of IKKbeta (unknown origin) at 1 ug/ml relative to control
T4 sequence (whole entry): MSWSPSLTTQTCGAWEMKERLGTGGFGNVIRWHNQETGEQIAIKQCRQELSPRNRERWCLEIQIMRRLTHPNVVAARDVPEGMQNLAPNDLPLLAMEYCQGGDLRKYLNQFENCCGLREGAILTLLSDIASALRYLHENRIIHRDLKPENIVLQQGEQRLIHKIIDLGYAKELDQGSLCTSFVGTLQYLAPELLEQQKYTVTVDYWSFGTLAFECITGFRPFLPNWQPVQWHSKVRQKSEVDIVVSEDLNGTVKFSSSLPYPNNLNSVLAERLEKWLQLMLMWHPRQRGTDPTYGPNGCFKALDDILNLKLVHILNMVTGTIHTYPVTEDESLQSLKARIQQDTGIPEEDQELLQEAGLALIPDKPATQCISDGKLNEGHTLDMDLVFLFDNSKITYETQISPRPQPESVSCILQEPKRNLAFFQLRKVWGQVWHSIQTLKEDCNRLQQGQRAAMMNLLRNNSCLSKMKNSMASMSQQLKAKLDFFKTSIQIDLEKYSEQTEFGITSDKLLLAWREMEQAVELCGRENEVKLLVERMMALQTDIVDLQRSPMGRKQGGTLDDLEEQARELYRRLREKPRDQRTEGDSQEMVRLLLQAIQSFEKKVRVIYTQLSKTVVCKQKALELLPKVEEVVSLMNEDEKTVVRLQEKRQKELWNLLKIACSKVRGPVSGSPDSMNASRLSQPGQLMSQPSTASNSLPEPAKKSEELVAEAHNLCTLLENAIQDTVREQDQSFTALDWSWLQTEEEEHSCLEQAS

[9] = Antiproliferative activity against human HL60 cells after 72 hrs by MTT assay; type: functional, cell-based; details: HL-60, 72 h
Outline: as §1

[10] = target: Cyclin-dependent kinase 2 (Homo sapiens) (UniProt P24941); assay: Inhibition of CDK2 (unknown origin) at 1 ug/ml relative to control
[11] = target: Dual specificity mitogen-activated protein kinase kinase 1 (Homo sapiens) (UniProt Q02750); assay: Inhibition of MEK1 (unknown origin) at 1 ug/ml relative to control
[12] = Cell cycle arrest in human HCT116 cells assessed as accumulation at G2/M phase after 24 hrs by FACS analysis; type: functional, cell-based; details: HCT-116
HCT-116 [13] = assay: Induction of apoptosis in human HCT116 cells at 200 nM after 24 hrs by FACS analysis relative to control; type: functional
[14] = Antiproliferative activity against human HCT116 cells after 72 hrs by MTT assay; type: functional, cell-based; details: HCT-116, 72 h
Outline: as §1

[15] = target: Protein kinase C (PKC) (Homo sapiens) (UniProt O94806+P41743+P17252+P05129+Q05655+P05771+Q05513+Q02156+P24723+Q15139+Q04759); assay: Inhibition of PKC (unknown origin) at 1 ug/ml relative to control
Outline: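 Fixed-concentration screen at 1 µg/mL with a Z'-LYTE kinase assay kit.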

[16] = Antiproliferative activity against human SMMC7721 cells after 72 hrs by MTT assay; type: functional, cell-based; details: SMMC-7721, 72 h
Outline: as §1

HCT-116 [17] = assay: Ratio of taxol IC50 to compound IC50 for human HCT116 cells; type: functional

Dual specificity mitogen-activated protein kinase kinase 1 (Homo sapiens), sequence (Q02750 whole entry): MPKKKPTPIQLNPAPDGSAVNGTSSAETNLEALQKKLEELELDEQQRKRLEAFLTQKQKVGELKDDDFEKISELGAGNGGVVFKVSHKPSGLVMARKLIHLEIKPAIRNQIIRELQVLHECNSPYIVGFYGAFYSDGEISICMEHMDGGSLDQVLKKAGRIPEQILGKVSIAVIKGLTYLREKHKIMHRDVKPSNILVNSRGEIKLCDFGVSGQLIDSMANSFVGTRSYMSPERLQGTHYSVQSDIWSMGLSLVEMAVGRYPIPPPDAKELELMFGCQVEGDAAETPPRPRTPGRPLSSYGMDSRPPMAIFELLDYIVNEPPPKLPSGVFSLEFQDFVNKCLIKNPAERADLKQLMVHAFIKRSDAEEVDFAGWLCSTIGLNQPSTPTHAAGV
Serine/threonine-protein kinase B-raf (Homo sapiens), sequence (P15056 whole entry): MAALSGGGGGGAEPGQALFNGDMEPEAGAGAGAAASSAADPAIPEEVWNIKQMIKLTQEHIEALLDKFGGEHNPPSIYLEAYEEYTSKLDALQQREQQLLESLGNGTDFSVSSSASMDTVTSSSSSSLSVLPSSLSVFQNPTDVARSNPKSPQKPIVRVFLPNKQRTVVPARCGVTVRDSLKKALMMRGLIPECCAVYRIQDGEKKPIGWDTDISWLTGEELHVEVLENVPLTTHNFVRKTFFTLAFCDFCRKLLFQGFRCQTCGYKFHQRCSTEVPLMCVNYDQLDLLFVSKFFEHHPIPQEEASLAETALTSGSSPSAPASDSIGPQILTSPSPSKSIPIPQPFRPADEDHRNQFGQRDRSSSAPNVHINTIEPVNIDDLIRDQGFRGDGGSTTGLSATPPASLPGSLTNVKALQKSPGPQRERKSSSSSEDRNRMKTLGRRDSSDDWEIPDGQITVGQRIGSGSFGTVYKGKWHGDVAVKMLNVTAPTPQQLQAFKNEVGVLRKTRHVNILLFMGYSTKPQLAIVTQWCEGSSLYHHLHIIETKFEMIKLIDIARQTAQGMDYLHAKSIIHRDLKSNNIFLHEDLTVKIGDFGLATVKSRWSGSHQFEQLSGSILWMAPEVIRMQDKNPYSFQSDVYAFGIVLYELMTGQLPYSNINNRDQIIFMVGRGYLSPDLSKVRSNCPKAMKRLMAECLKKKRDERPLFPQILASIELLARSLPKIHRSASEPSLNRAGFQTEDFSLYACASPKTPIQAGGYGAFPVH
Cell division cycle 7-related protein kinase (Homo sapiens), sequence (O00311 whole entry, looked up): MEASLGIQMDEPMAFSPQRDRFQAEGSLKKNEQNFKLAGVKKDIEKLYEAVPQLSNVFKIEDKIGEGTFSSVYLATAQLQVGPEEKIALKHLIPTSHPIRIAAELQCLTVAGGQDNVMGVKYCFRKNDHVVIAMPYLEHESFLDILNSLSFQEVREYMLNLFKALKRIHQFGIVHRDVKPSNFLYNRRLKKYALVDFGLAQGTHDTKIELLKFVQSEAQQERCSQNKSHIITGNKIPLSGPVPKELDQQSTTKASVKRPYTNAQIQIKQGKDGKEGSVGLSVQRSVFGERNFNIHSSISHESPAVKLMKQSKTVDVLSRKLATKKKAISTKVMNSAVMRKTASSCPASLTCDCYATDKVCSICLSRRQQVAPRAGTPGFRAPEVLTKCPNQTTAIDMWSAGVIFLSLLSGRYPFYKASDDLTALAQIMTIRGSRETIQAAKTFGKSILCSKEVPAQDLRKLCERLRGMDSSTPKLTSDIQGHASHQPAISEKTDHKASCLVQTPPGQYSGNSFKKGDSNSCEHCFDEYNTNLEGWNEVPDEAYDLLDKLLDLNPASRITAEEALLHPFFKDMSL
Glycogen synthase kinase-3 beta (Homo sapiens), sequence (P49841 whole entry, looked up): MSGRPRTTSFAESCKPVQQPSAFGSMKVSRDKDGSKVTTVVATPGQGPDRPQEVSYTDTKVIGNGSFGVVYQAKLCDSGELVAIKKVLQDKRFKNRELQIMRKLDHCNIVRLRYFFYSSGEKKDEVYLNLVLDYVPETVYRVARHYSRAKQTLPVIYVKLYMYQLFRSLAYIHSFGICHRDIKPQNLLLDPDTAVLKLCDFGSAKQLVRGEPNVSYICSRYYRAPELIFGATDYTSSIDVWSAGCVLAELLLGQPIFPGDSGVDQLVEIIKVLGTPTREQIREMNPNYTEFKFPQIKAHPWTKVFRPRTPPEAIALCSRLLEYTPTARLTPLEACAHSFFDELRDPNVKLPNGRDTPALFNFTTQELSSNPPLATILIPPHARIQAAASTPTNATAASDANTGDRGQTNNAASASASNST

**Q.** For `N#Cc1ccc2c(-c3cc4cc(CN5CCOCC5)ccc4[nH]3)n[nH]c2c1`, which IC50 [1] is on record?
**A.** 11 nM

**Q.** With `CN(C(=O)Nc1ccccc1)c1ccc2[nH]c(-c3n[nH]c4ccccc34)cc2n1` as the compound, how does the inhibition [2] read?
**A.** 16.4%

**Q.** And the IC50 (Aurora kinase A)?
**A.** 519 nM

**Q.** And the inhibition [3]?
**A.** 19.3%

**Q.** And the IC50 (A549)?
**A.** 1430 nM

**Q.** And the Papp A→B [4]?
**A.** 6.07 ×10⁻⁶ cm/s

**Q.** And the inhibition [5]?
**A.** 75.4%

**Q.** What about the inhibition [6] of the same compound?
**A.** 20.5%

**Q.** What about the Activity [7] of the same compound?
**A.** Active

**Q.** And the IC50 (KB)?
**A.** 32 nM

**Q.** What about the inhibition [8] of the same compound?
**A.** 0.55%

**Q.** What about the IC50 [9] of the same compound?
**A.** 8.3 nM

**Q.** And the inhibition [10]?
**A.** 13.8%

**Q.** What about the inhibition [11] of the same compound?
**A.** 6.64%

**Q.** And the Activity [12]?
**A.** Dose-dependent effect

**Q.** What about the Activity (HCT-116 [13]) of the same compound?
**A.** 25.4%

**Q.** And the IC50 [14]?
**A.** 1.3 nM

**Q.** What about the inhibition [15] of the same compound?
**A.** 0.62%

**Q.** And the IC50 [16]?
**A.** 280 nM

**Q.** And the “Ratio IC50” value (HCT-116 [17])?
**A.** 3
